Experimental data reported in BindingDB's records for doi:10.1021/np970237h (University of Antwerp, 1998).

Molecular target: Xanthine dehydrogenase/oxidase (Homo sapiens, UniProt P47989)
Assay: Inhibition of xanthine oxidase assessed as decrease in uric acid production by spectrophotometry
Method in brief: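 Flavonoid at various concentrations with 50 µM xanthine, 0.2 mM hydroxylamine and 0.1 mM EDTA. Stopped with HCl, then uric acid read as absorbance at 290 nm against an enzyme-free blank. IC50 by linear regression.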

Xanthine dehydrogenase/oxidase, sequence (P47989 whole entry): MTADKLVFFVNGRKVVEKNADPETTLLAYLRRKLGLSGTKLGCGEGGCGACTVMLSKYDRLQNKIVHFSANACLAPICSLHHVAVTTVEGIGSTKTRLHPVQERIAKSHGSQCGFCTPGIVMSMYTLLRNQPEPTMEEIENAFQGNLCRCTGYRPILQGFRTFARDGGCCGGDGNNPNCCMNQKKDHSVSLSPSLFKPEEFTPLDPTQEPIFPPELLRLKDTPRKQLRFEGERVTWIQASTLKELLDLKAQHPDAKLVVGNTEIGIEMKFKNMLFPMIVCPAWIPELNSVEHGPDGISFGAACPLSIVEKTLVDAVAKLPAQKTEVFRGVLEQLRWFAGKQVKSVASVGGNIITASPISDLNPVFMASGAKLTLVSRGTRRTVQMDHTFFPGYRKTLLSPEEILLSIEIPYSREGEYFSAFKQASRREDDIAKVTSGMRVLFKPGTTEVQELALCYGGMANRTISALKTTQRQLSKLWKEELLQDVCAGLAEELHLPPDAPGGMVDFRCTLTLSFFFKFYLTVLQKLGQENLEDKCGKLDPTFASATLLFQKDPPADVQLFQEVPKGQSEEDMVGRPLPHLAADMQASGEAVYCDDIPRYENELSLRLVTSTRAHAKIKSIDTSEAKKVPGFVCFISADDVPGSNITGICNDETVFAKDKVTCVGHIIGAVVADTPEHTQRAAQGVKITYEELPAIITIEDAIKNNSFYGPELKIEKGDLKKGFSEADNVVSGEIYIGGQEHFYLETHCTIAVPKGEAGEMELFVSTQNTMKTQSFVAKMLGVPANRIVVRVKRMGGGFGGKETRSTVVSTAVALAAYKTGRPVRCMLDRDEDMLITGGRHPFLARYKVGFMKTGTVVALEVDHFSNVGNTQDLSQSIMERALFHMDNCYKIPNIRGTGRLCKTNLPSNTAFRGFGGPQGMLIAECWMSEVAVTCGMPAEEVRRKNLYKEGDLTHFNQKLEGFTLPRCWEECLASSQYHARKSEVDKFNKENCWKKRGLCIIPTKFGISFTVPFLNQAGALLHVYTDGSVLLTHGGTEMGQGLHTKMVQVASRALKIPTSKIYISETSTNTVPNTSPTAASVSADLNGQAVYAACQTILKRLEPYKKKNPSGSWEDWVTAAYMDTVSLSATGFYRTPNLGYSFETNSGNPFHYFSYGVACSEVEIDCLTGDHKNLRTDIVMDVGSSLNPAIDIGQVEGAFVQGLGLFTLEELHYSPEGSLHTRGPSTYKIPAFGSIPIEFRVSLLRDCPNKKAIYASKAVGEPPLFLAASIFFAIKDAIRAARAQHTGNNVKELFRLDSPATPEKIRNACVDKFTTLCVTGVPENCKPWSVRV

| IC50 [µM] | Structure (SMILES) |
| --- | --- |
| > 100 | C[C@@H]1O[C@@H](Oc2c(-c3ccc(O)c(O)c3)oc3cc(O)cc(=O)c-3c2O)[C@H](O)[C@H](O)[C@H]1O |
| > 100 | O=C(C=Cc1ccc(O)cc1)OC[C@H]1O[C@@H](Oc2c(-c3ccc(O)cc3)oc3cc(O)cc(=O)c-3c2O)[C@H](O)[C@@H](O)[C@@H]1O [kaempferol-3-beta-D-(6-O-trans-p-coumaroyl)glucopyranoside] |
